CHRM5 agonist = agonists of human muscarinic M5 receptor (CHRM5). P08912. CHO-K1 hM5 cells, Fluo-8 calcium fluorescence; 0% DMSO wells, 100% maximal acetylcholine response. activation, % at 3 µM. hit rate 0.19% among 360,000. AID 624037;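 active means activation above the run's mean over test compounds plus 3 SD, cut at about 23% in these data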;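 further: signal is peak over basal fluorescence ratio across the kinetic read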
Target sequence (P08912 whole entry, looked up): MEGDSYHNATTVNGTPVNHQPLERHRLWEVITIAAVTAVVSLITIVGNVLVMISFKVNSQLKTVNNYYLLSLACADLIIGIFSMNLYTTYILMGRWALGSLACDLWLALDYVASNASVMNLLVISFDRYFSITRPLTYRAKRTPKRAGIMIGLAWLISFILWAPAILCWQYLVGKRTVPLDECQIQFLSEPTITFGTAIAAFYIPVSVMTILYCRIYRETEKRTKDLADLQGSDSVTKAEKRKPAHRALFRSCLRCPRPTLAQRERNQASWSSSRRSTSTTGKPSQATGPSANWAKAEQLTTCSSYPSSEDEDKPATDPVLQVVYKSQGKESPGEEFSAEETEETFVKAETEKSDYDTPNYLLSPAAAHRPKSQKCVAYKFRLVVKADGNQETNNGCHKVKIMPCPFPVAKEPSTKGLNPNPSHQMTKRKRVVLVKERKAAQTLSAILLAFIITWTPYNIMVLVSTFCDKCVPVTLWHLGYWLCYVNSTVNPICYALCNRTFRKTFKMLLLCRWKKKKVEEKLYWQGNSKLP
M5 antag = antagonists of human muscarinic M5 receptor (CHRM5) | P08912 | CHO-hM5 cells, Fluo-8 calcium fluorescence, ACh EC80 | inhibition, % at 3 µM | hit rate 0.59% among 360,000;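 active means inhibition above a per-plate cutoff, the mean of that plate's test compounds plus 3 SD, cut at about 27% in these data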
CHRM4 antagonist = CHRM4 antagonism in calcium assay; P08173; CHO-hM4 cells, ACh EC80, Fluo-8 calcium fluorescence; inhibition, % at 3 µM; hit rate 0.73% among 360,000; AID 624125;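 active means inhibition above its plate's cutoff, the mean inhibition of sample wells plus 3 SD, cut at about 27% in these data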
M5 PAM = potentiates acetylcholine response at human M5 receptor | CHO-K1 hM5, Fluo-8 calcium, ACh EC20 PAM; 0% = ACh EC20, 100% = ACh EC100 | activation, % at 3 µM | AID 624038 | P08912 | hit rate 0.3% among 360,000;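 active means activation above the run cutoff, the mean activation of all test compounds plus 3 SD, cut at about 18% in these data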
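Assay system: CHO-K1 hM5 cells. Also added: acetylcholine at EC20 concentration, added after compound. Dosing: 3 µM, single dose. Times: compound preincubation 140 s before EC20 acetylcholine addition. Signal: Fluo-8 calcium fluorescence. Measure: % activation relative to EC20 and EC100 ACh responses. Repeats: singlicate, one well per test compound.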
CHRM4 PAM = CHRM4 positive allosteric modulation. AID 624126. P08173. hit rate 0.4% among 360,000. activation, % at 3 µM. CHO-K1 hM4/Gqi5, Fluo-8 calcium fluorescence, ACh EC20; 0% = ACh EC20, 100% = maximal ACh;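 active means activation above its plate's cutoff, the mean activation of sample wells plus 3 SD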
M4 ag = agonists of human muscarinic M4 receptor (CHRM4); activation, % at 3 µM; AID 624127; hit rate 0.14% among 360,000; CHO-K1 hM4/Gqi5, Fluo-8 calcium fluorescence; vehicle 0%, full acetylcholine response 100%; P08173;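 active means activation above the run mean over all test wells plus 3 SD, cut at about 32% in these data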;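 further: peak over basal fluorescence ratio per well then scaled between controls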
Of the large screens only hits and unclear results are named; the others gave an inactive call. Only some compounds are listed: those with a hit (about 1.9% of all), similar ones and a draw of the others.

COc1ccc(-n2c(/C=C(\C)O)nc(=O)c3c(C)cc(C)nc32)cc1	CHRM4 PAM 34
O=C(COC(=O)c1ccccc1O)NC12CC3CC(CC(C3)C1)C2	none
COc1cc(/C=C2\SC(=Nc3ccccc3)NC2=O)cc(Cl)c1O	CHRM5 agonist 64, M5 antag 45, CHRM4 antagonist 44, M4 ag 84
COC(=O)c1cnc(Oc2c(Cl)cc(N)cc2Cl)cc1C(F)(F)F	M5 PAM 19
COc1ccc2c(c1)Cc1sc(NC(=O)c3ccccc3)nc1-2	CHRM4 PAM 18
Cc1cc(C(=O)CSc2nc(N)cc(=O)[nH]2)c(C)n1CC1CCCO1 (stereo not given)	none
O=C(Nc1ccccc1OC(F)F)c1ccc(F)cc1	M5 PAM 24
CC(C)CC[n+]1ccccc1/C=C/c1ccc(N(C)C)cc1	M5 antag 29.4
CC(=O)C[C@@H]1SC[C@H](c2ccccc2)N1S(=O)(=O)c1ccc(C)cc1	none
Cc1cccc(C)c1C(=NCCN(C)C)c1ccccc1	M5 antag 48
Cn1ccc2c(N3CCCCCCC3)cc3c(c21)C1CCC3O1 (stereo not given)	none
Cn1c(=O)c2[nH]c(CCCCCCCCc3nc4ccccc4[nH]3)nc2n(C)c1=O	CHRM4 antagonist 29.9
CC1CC(C)CN(c2ncc3c(n2)CC(c2ccccc2Cl)CC3=O)C1 (stereo not given)	none
CCOc1ccc(/C=N/NC(=O)c2nnn(-c3nonc3N)c2-c2cccs2)cc1	CHRM5 agonist 32.7, M4 ag 33.2
COc1ccc(C)cc1NC(=O)CN1C(=O)COc2ccc(C)cc21	M5 PAM 22
OCCCNc1ncnc2c1[nH]c1ccccc12	none
CCOC(=O)[C@]12CCCC=C1N(CCC1=CCCCC1)C(=O)[C@H](CC(=O)NCc1ccccc1)C2	none
CCOC(=O)Cn1c2c(c(=N)c3c1CCC3)CCC2	none
COc1ccc(C(N)c2csc(Nc3ccc(C(=O)NCCCO)cn3)n2)cc1 (stereo not given)	none
Cc1ccc(C)c(NC(=O)CN(C)C(C)C(=O)N2CC(C)CC(C)C2)c1 (stereo not given)	M5 PAM 19.1
CN(C)c1ccc(/C=C/C(=O)c2ccc(O)cc2)cc1	CHRM5 agonist 228.9, M5 antag 49.9, M4 ag 51.4
CCCCCCN1CCN(C2CN(Cc3cn(Cc4ccc(C)cc4)nn3)S(=O)(=O)C2)CC1 (stereo not given)	none
CCN(CC)CCNC(=O)c1ccc(NC(=O)C2CCN(c3ncnc4sc(C)c(C)c34)CC2)cc1	CHRM4 antagonist 58, M4 ag 80
CCN(CC)CCn1c(=S)[nH]c2cc3c(cc2c1=O)OCO3	none
COC(=O)c1ccc2nc(-c3cccc(Br)c3)c(Cc3ccsc3)n2c1	CHRM4 PAM 21.3
CN1CCC(Oc2ccccc2Sc2ccccc2)CC1	M5 antag 78, CHRM4 antagonist 74
CCOC(=O)C1=C[C@@H](CC)N(S(=O)(=O)c2ccccc2)[C@H]1c1ccccc1	none
S=c1c2c(nc3nc[nH]n13)CCC2	M5 PAM 18.3
COCC(C)NC(=S)Nc1ccccc1[N+](=O)[O-] (stereo not given)	M5 PAM 19.6
CCN(CC)C(=O)C1=C(C)N(CCCOC)C(=O)C(CC(=O)NCCCN(C)C)C1 (stereo not given)	none
CC1=C(C(=O)N2CCCCCC2)CC(CC(=O)NCCCN(C)C)C(=O)N1Cc1ccc(F)cc1 (stereo not given)	none
COc1ccc(C(C)(O)c2nc(-c3ccc(Cl)cc3)cs2)cc1 (stereo not given)	none
Cc1ccc(S(=O)(=O)N(C)C[C@H]2OCCCC[C@@H](C)Oc3ccc(N(C)C)cc3C(=O)N([C@H](C)CO)C[C@@H]2C)cc1	none
CCCCn1nnnc1C1(C)CCC(=O)N1Cc1ccc(OC)cc1 (stereo not given)	none
COC(=O)[C@@]12C[C@@H](CC(=O)N3CCOCC3)C(=O)N(Cc3ccccc3)C1=CCC(C)(C)C2	none
O=[N+]([O-])c1c(Nc2ccccc2O)ccc2nonc12	none
CN(C)CCOc1ccc(-c2c(-c3ccsc3)sc3ccccc23)cc1	none
CCCNS(=O)(=O)c1ccc(CCC(=O)Nc2cc(Cl)ccc2Oc2ccccc2)cc1	M5 antag 29.3, CHRM4 antagonist 42.9
CSCCC(C(=O)Nc1c(C)cccc1C)N1CCN(c2ccc(F)cc2)CC1 (stereo not given)	none
Cc1cccc(C)c1NC(=O)C(c1cc2ccccc2o1)N1CCN(C)CC1 (stereo not given)	none
CC1CCCN(CCCCOc2cccc(Br)c2)C1 (stereo not given)	CHRM4 antagonist 35.2
Cc1cc(=O)n(-c2ccc3ccccc3n2)[nH]1	CHRM4 PAM 34.4
CCCc1nc2c3ccccc3ccn2c1Cc1cccc(F)c1	M5 antag 46.7, CHRM4 antagonist 57.1
C[C@@H]1CCCCO[C@H](CN(C)S(=O)(=O)c2cn(C)cn2)[C@@H](C)CN([C@H](C)CO)C(=O)c2cc(NC(=O)c3ccncc3)ccc2O1	CHRM4 PAM 17.6
COC(=O)C1=CN(c2ccc3c(c2)OCO3)C(N)=C(C#N)C1c1ccc(-c2ccccc2)cc1 (stereo not given)	none
CC(C)[C@H](NC(=O)OC(C)(C)C)c1cc(C(=O)N[C@@H](C)c2ccccc2)c(N)s1	none
Cc1ccc(NC(=S)NCC2CCCO2)cc1 (stereo not given)	CHRM4 PAM 26
COc1cc(/C=C/C(=O)c2ccc([N+](=O)[O-])o2)ccc1O	none
CC1CCN(CCCCOc2ccc(C(C)(C)C)cc2)CC1	CHRM4 antagonist 29.7
CCOc1cccc(-c2c(C(=O)N/N=C/c3cccs3)nnn2-c2nonc2N)c1	CHRM5 agonist 28.3, M5 PAM 27.8
COc1ccc(Oc2nnc(-c3ccccc3)cc2C#N)cc1	CHRM4 PAM 27
Cc1occc1C(=O)NNC(=O)Nc1ccc(F)cc1F	none
CCOc1cccc(OCCCCN2CCCCC2)c1	CHRM4 antagonist 57.3
O=C(C[C@H]1CC[C@H]2[C@@H](COC[C@H](O)CN2Cc2ccccc2)O1)NCCCN1CCOCC1	none
Cc1onc(-c2ccccc2)c1C(=O)NNC(=S)NC(=O)c1ccc(Br)cc1	CHRM5 agonist 35, M4 ag 61
CCc1cc(=O)oc2cc(C)cc(OCC(=O)NC(Cc3c[nH]c4ccc(O)cc34)C(=O)O)c12 (stereo not given)	CHRM4 PAM 20.8
COc1cc2c(cc1OC)CN(C(=O)c1ccc(S(=O)(=O)N3CCCCC3)cc1)CC2	none

Bioassay records deposited in PubChem by The Scripps Research Institute Molecular Screening Center.
